Peptide text beside a SMILES is read from it. * marks the point of attachment. Palmitoyl = CCCCCCCCCCCCCCCC(=O)*
What was measured:
[1] = target: T1, Tyrosine-protein phosphatase non-receptor type 1 (Homo sapiens, UniProt P18031); assay: Binding affinity to recombinant human PTP1B measured by Surface plasmon resonance assay
T1 sequence (P18031 whole entry): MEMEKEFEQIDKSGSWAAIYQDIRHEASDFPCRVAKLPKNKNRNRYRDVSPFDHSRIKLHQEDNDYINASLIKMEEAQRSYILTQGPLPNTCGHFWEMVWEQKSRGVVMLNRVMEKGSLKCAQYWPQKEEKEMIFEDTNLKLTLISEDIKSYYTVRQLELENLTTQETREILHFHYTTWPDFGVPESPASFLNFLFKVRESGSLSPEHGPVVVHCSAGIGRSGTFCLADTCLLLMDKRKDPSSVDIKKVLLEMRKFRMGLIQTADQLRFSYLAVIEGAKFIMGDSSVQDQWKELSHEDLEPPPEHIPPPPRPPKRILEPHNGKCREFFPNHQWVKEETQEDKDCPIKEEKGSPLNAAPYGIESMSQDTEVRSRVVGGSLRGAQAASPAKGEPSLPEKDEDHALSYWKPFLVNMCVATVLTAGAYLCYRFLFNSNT

[2] = target: T2, Tyrosine-protein phosphatase non-receptor type 1 (Homo sapiens) (UniProt P18031); assay: Inhibition of PTP1B in human insulin resistant HepG2 cells assessed as induction of 2-NBDG uptake incubated with compound for 24 hrs followed by treatment with insulin for 30 mins and later incubated with 2-NBDG for 30 mins by fluorimetric method; format: cell-based; details: dose 0.1-10 µM, time 25.0 hrs
T2 sequence (whole entry): T1 sequence (P18031 whole entry)
How it was run: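 HepG2 cells were made insulin-resistant with palmitic acid, then treated 24 h with test agents at several concentrations. Vehicle was equal-volume DMSO. Mean ± SD, n = 4, compared with vehicle.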

[3] = target: T1, Tyrosine-protein phosphatase non-receptor type 1; assay: Inhibition of recombinant N-terminal His-tagged human PTP1B (E2 to N321) expressed in Escherichia coli expression system assessed by dephosphorylation of substrate pNPP measured for 4 mins by plate reader analysis
[4] = target: T2, Tyrosine-protein phosphatase non-receptor type 1 (Homo sapiens); assay: Binding affinity to recombinant human PTP1B assessed as off-rate constant, Koff measured by Surface plasmon resonance assay
[5] = target: T2, Tyrosine-protein phosphatase non-receptor type 1 (Homo sapiens); assay: Binding affinity to recombinant human PTP1B assessed as on-rate constant, Kon measured by Surface plasmon resonance assay
Mus musculus = assay: Antidiabetic activity in diabetic db/db C57BL/K mouse assessed as decrease in blood glucose at 0.5 umol/kg, sc qd for 7 days measured at 1 hr post-last drug dosing by blood glucose meter analysis; format: functional; details: 168 h, time 7 day
How it was run: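 Diabetic db/db mice received a daily s.c. dose (0.5 or 2 μmol/kg) or vehicle for one week. Blood glucose was compared at baseline and at 1 week, and the value is the percent decrease of blood glucose. Liraglutide was the positive control.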

Molecule: CCCCCCCCCCCCCCCC(=O)N[C@@H](Cc1ccc(O)cc1)C(=O)NCC(=O)N[C@@H](CCCNC(=N)N)C(=O)N[C@@H](CCC(=O)O)C(=O)N[C@@H](CC(C)C)C(=O)N[C@@H](CCCNC(=N)N)C(=O)N[C@@H](CCCNC(=N)N)C(=O)N[C@@H](CCSC)C(=O)N[C@@H](CO)C(=O)N[C@@H](CC(=O)O)C(=O)N[C@@H](CCC(=O)O)C(=O)N[C@@H](Cc1ccccc1)C(=O)O (Palmitoyl-YGRELRRMSDEF-OH)
- Kd [1]: Not Active

Molecule: H-WAREIGAQLRRMADDLNAQY-OH
- inhibition [2]: Dose-dependent effect
- IC50 [3]: 6840 nM
- Kd ([1]; read-out: Kd): 105 nM
- K [4]: 1.52 10^-4/s
- K [5]: 1.45 10^4/M.s

Molecule: H-STKKLSECLKRIGDELDSNM-OH
- inhibition [2]: Dose-dependent effect
- IC50 [3]: 5250 nM
- Kd ([1]; read-out: Kd): 86.3 nM
- K [4]: 8.39 10^-4/s
- K [5]: 9.73 10^3/M.s

Molecule: CCCCCCCCCCCCCCCC(=O)N[C@@H](CS)C(=O)N[C@@H](C)C(=O)N[C@H](C(=O)N[C@@H](CCC(N)=O)C(=O)N[C@@H](CC(C)C)C(=O)N[C@@H](CCCNC(=N)N)C(=O)N[C@@H](CCCNC(=N)N)C(=O)N[C@@H](Cc1ccccc1)C(=O)NCC(=O)N[C@@H](CC(=O)O)C(=O)N[C@@H](CCCCN)C(=O)N[C@@H](CC(C)C)C(=O)O)[C@@H](C)O (Palmitoyl-CATQLRRFGDKL-OH)
- Kd [1]: Not Active

Molecule: CCCCCCCCCCCCCCCC(=O)N[C@@H](CCC(=O)NCCCC[C@H](NC(=O)[C@H](C)NC(=O)[C@H](C)NC(=O)[C@H](CCC(N)=O)NC(=O)CNC(=O)[C@H](CCC(=O)O)NC(=O)[C@H](CC(C)C)NC(=O)[C@H](Cc1ccc(O)cc1)NC(=O)[C@H](CO)NC(=O)[C@H](CO)NC(=O)[C@@H](NC(=O)[C@H](CC(=O)O)NC(=O)[C@H](CO)NC(=O)[C@@H](NC(=O)[C@H](Cc1ccccc1)NC(=O)[C@@H](NC(=O)CNC(=O)[C@H](CCC(=O)O)NC(=O)[C@H](C)NC(=O)[C@@H](N)Cc1cnc[nH]1)[C@@H](C)O)[C@@H](C)O)C(C)C)C(=O)N[C@@H](CCC(=O)O)C(=O)N[C@@H](Cc1ccccc1)C(=O)N[C@H](C(=O)N[C@@H](C)C(=O)N[C@@H](Cc1c[nH]c2ccccc12)C(=O)N[C@@H](CC(C)C)C(=O)N[C@H](C(=O)N[C@@H](CCCNC(=N)N)C(=O)NCC(=O)N[C@@H](CCCNC(=N)N)C(=O)NCC(=O)O)C(C)C)[C@@H](C)CC)C(=O)O [LIRAGLUTIDE]
- inhibition in vivo at 0.5 µmol/kg (Mus musculus): 72.6%

Molecule: CCCCCCCCCCCCCCCC(=O)N[C@H](C(=O)N[C@@H](C)C(=O)N[C@@H](CCCNC(=N)N)C(=O)N[C@@H](CCCCN)C(=O)N[C@@H](CC(C)C)C(=O)N[C@@H](CCC(N)=O)C(=O)N[C@@H](CS)C(=O)N[C@H](C(=O)N[C@@H](C)C(=O)N[C@@H](CC(=O)O)C(=O)N[C@@H](CCC(N)=O)C(=O)N[C@@H](Cc1ccccc1)C(=O)O)[C@@H](C)CC)[C@@H](C)CC (Palmitoyl-IARKLQCIADQF-OH)
- Kd [1]: Not Active
